# Columns and labels:
# [1] = Half life in human microsomes at 5 uM incubated for 1 hr at 37 degC in presence of NADPH; type: ADME, Microsome; conditions: 1 h, 5 µM
# [2] = Half life in mouse microsomes at 5 uM incubated for 1 hr at 37 degC in presence of NADPH; type: ADME, Microsome; conditions: 1 h, 5 µM
# [3] = Plasma concentration in B6SJL mouse at 300 mg/kg after 12 hrs by mass spectrometry; type: ADME, organism-based; design: dose 300 mg/kg
# In short: (§1)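 B6SJL mice were given a single 300 mg/kg intraperitoneal bolus. Blood and brain were collected at 0, 1, 3, 6, 12 and 24 h, flash-frozen in liquid nitrogen and stored at -80 °C. Samples were analyzed by mass spectrometry with ESI ionization in MRM mode.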
# [4] = Plasma concentration in B6SJL mouse at 300 mg/kg after 24 hrs by mass spectrometry; type: ADME, organism-based; design: dose 300 mg/kg; in short: as §1
# [5] = AUClast in Sprague-Dawley rat at 1 mg/kg, iv; type: ADME, organism-based; design: dose 1 mg/kg, route intravenous, time 0 - last; conditions: plasma
# In short: (§2)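 Sprague-Dawley rats given a single 1 mg/kg bolus, intravenous or oral. Plasma PK parameters (AUC, dose-normalised AUC, half-life, clearance, Vss, Cmax, Tmax, oral bioavailability) derived from plasma levels.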
# [6] = AUClast in Sprague-Dawley rat at 1 mg/kg, po; type: ADME, organism-based; design: dose 1 mg/kg, route oral, time 0 - last; conditions: plasma; in short: as §2
# [7] = Volume of distribution at steady state in Sprague-Dawley rat at 1 mg/kg, iv; type: ADME, organism-based; design: dose 1 mg/kg, route intravenous; conditions: in vivo, read-out: Vdss
# In short: (§3)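 Sprague-Dawley rats received a single bolus of 1 mg/kg by i.v. or by oral route. Plasma PK parameters were derived from the plasma concentration profile.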
# [8] = Cmax in Sprague-Dawley rat at 1 mg/kg, po; type: ADME, organism-based; design: dose 1 mg/kg, route oral; conditions: in vivo; in short: as §2
# [9] = Tmax in Sprague-Dawley rat at 1 mg/kg, po; type: ADME, organism-based; design: dose 1 mg/kg, route oral; conditions: in vivo; in short: as §3
# hERG = hERG (Homo sapiens, UniProt Q12809); assay: Inhibition of human ERG expressed in human HEK293 cells at 10 uM by patch clamp assay; type: cell-based; conditions: HEK293 cells that express hERG
# In short: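 Cloned hERG potassium channels expressed in HEK293 cells. FASTPatch patch-clamp screen with test compound at 10 μM, two experiments. E-4031 used as positive control. Solubility at test concentration checked by TurboSol; value given as mean % hERG antagonism.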
# Cytochrome P450 2C19 = Cytochrome P450 2C19 (Homo sapiens, UniProt P33261); assay: Inhibition of CYP2C19; type: ADME
# Chain of Cytochrome P450 2C19 (P33261 whole entry): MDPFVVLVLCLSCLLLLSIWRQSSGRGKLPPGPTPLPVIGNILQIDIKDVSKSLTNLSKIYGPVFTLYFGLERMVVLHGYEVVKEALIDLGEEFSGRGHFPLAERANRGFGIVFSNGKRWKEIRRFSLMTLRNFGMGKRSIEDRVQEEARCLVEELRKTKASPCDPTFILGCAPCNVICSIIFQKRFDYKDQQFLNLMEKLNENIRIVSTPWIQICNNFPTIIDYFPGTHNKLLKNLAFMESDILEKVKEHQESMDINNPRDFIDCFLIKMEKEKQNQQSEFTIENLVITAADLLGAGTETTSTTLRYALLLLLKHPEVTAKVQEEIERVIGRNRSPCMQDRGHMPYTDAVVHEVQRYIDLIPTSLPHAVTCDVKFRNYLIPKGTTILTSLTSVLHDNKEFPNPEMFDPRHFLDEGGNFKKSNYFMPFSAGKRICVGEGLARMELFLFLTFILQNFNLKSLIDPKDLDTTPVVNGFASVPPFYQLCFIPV
# In short: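 Reversible inhibition of CYP isozymes in human liver microsomes, each isozyme with a single probe substrate. CYP3A4 tested with both testosterone and midazolam. IC50 determined.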
# [10] = molecular target: Adenosine receptor A2a (Homo sapiens) (UniProt P29274); assay: Inhibition of human adenosine A2 receptor at 10 uM by radioligand displacement assay
# Chain of Adenosine receptor A2a (Homo sapiens) (P29274 whole entry): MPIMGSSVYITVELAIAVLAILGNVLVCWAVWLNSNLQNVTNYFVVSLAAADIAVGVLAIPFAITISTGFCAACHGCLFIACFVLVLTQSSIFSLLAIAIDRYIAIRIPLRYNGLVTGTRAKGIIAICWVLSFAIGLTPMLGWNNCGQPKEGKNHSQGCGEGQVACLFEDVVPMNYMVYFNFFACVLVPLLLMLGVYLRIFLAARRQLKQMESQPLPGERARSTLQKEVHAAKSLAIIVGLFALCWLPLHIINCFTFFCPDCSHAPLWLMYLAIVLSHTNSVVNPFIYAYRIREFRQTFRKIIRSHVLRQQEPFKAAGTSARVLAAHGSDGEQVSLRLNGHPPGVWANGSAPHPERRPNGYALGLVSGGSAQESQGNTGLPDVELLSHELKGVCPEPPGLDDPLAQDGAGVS
# In short: (§4)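 LeadProfilingScreen panel of 68 in vitro enzyme and receptor assays. Compound tested at 10 μM in duplicate.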
# [11] = molecular target: Adenosine receptor A3 (Homo sapiens) (UniProt P0DMS8); assay: Inhibition of human adenosine A3 receptor at 10 uM by radioligand displacement assay
# Chain of Adenosine receptor A3 (Homo sapiens) (P0DMS8 whole entry): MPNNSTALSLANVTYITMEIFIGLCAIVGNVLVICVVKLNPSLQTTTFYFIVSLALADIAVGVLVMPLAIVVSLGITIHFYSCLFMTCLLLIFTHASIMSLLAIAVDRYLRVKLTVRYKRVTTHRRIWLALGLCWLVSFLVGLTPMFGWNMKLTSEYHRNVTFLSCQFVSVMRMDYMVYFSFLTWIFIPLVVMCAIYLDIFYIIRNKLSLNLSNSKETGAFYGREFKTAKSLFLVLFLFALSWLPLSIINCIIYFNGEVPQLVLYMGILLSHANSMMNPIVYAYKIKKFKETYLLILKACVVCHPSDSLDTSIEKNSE
# In short: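 Single concentration of 10 μM, tested in duplicate in a contract panel of 68 in vitro enzyme and receptor binding assays covering common adverse CNS, cardiovascular, pulmonary and genotoxic targets.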
# [12] = molecular target: Alpha-1D adrenergic receptor (Homo sapiens) (UniProt P25100); assay: Inhibition of human adrenergic alpha1D receptor at 10 uM by radioligand displacement assay; in short: as §4
# [13] = molecular target: Beta-1 adrenergic receptor (Homo sapiens) (UniProt P08588); assay: Inhibition of human beta1 adrenergic receptor at 10 uM by radioligand displacement assay; in short: as §4
# Chain of Beta-1 adrenergic receptor (Homo sapiens) (P08588 whole entry, looked up): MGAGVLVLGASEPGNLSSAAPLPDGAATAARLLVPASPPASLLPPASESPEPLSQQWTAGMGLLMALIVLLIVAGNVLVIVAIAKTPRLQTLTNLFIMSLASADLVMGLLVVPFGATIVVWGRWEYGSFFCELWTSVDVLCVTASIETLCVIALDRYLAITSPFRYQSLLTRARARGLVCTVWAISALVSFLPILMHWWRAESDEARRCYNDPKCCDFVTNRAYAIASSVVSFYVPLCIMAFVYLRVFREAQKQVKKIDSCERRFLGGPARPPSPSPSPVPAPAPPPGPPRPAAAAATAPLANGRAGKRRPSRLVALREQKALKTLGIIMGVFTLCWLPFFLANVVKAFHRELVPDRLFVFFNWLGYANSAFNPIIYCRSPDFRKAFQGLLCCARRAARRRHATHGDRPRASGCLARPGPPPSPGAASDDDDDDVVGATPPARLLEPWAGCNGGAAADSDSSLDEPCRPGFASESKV
# [14] = molecular target: B1 bradykinin receptor (Homo sapiens) (UniProt P46663); assay: Inhibition of human bradykinin B1 receptor at 10 uM by radioligand displacement assay; in short: as §4
# Rattus norvegicus [15] = organism: Rattus norvegicus; assay: Inhibition of rat N-type calcium channel at 10 uM by radioligand displacement assay
# In short: (§5)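 Single concentration of 10 μM, tested in duplicate as part of a contracted panel of 68 in vitro enzyme and receptor assays. The panel covers common adverse CNS, cardiovascular, pulmonary and genotoxic targets.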
# [16] = molecular target: D(3) dopamine receptor (Homo sapiens) (UniProt P35462); assay: Inhibition of human dopamine D3 receptor at 10 uM by radioligand displacement assay; in short: as §5
# Chain of D(3) dopamine receptor (Homo sapiens) (P35462 whole entry): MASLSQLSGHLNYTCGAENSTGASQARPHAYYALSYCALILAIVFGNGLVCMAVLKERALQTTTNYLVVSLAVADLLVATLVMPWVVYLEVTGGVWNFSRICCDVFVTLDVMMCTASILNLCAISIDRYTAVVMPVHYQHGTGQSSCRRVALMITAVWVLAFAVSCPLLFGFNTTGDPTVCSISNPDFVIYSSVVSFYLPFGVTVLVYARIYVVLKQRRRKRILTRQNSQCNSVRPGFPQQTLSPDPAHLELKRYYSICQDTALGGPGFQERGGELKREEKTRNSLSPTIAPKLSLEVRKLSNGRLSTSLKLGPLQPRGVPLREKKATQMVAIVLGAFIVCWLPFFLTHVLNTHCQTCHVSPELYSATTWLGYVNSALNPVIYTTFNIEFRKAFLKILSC
# Homo sapiens [17] = organism: Homo sapiens; assay: Inhibition of human dopamine D4.2 receptor at 10 uM by radioligand displacement assay; in short: as §5
# [18] = molecular target: Endothelin-1 receptor (Homo sapiens) (UniProt P25101); assay: Inhibition of human endothelin ETA at 10 uM by radioligand displacement assay; in short: as §5
# [19] = molecular target: Epidermal growth factor receptor (Homo sapiens) (UniProt P00533); assay: Inhibition of human epidermal growth factor receptor at 10 uM by radioligand displacement assay; in short: as §5
# Rattus norvegicus [20] = organism: Rattus norvegicus; assay: Inhibition of rat GABAA receptor flunitrazepam site at 10 uM by radioligand displacement assay; in short: as §5
# [21] = molecular target: Glucocorticoid receptor (Homo sapiens) (UniProt P04150); assay: Inhibition of human glucocorticoid receptor at 10 uM by radioligand displacement assay; in short: as §5
# Chain of Glucocorticoid receptor (Homo sapiens) (P04150 whole entry): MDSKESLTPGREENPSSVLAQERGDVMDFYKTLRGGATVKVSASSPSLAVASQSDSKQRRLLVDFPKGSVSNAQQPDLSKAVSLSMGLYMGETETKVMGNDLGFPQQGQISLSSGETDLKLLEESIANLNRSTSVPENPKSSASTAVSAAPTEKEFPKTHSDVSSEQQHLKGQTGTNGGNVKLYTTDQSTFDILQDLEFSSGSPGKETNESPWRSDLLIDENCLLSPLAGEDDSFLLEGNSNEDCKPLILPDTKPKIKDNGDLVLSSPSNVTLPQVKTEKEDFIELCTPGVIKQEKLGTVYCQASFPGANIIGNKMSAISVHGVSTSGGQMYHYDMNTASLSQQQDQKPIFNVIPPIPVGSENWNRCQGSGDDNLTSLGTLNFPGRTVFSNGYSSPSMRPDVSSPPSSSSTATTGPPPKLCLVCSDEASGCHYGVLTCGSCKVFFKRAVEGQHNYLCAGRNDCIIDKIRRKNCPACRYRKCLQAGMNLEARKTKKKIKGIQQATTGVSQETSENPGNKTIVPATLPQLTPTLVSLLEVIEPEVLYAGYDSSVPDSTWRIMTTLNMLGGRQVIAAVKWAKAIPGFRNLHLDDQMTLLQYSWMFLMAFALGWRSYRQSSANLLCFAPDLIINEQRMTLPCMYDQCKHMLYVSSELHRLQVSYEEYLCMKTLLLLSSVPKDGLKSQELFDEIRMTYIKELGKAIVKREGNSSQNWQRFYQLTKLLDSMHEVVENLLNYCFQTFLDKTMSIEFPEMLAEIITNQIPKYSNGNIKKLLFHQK
# [22] = molecular target: Glutamate NMDA receptor (Rattus norvegicus) (UniProt P35439+Q00959+Q00960+Q00961+Q62645+Q8VHN2+Q9R1M7); assay: Inhibition of rat NMDA receptor glutamate binding site at 10 uM by radioligand displacement assay; type: protein-complex assay; in short: as §5
# [23] = molecular target: Histamine H2 receptor (Homo sapiens) (UniProt P25021); assay: Inhibition of human histamine H2 receptor at 10 uM by radioligand displacement assay; in short: as §5
# Chain of Histamine H2 receptor (Homo sapiens) (P25021 whole entry): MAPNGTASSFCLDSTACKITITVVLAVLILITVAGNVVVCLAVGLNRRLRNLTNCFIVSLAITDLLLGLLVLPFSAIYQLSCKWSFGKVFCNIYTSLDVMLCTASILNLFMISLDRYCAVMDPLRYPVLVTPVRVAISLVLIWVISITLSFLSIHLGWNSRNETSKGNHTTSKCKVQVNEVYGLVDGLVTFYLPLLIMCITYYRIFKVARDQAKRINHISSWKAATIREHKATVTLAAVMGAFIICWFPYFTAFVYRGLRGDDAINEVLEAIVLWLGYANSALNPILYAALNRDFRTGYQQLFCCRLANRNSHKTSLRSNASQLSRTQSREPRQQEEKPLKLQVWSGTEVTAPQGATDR
# Mus musculus [24] = organism: Mus musculus; assay: Inhibition of mouse phorbol ester site of PKC at 10 uM by radioligand displacement assay; in short: as §5
# [25] = molecular target: Prostaglandin E2 receptor EP4 subtype (Homo sapiens) (UniProt P35408); assay: Inhibition of human prostanoid receptor EP4 at 10 uM by radioligand displacement assay; in short: as §5
# Chain of Prostaglandin E2 receptor EP4 subtype (Homo sapiens) (P35408 whole entry): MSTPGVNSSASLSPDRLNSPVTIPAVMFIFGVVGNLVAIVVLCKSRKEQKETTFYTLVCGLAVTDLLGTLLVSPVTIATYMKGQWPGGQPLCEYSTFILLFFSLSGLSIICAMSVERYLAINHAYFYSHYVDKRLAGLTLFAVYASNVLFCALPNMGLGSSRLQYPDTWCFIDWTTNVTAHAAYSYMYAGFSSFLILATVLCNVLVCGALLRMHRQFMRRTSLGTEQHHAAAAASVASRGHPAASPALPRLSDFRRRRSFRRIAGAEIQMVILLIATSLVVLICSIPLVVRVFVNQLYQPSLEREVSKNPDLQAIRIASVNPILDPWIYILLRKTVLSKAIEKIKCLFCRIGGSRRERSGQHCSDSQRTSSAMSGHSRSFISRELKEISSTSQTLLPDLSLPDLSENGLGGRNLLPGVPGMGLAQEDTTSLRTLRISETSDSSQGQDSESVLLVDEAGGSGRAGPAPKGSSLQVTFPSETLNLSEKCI
# Rattus norvegicus [26] = organism: Rattus norvegicus; assay: Inhibition of rat purinergic P2Y receptor at 10 uM by radioligand displacement assay; in short: as §5
# [27] = molecular target: 5-hydroxytryptamine receptor 3A (Homo sapiens) (UniProt P46098); assay: Inhibition of human 5HT3A receptor at 10 uM by radioligand displacement assay; in short: as §4
# Chain of 5-hydroxytryptamine receptor 3A (Homo sapiens) (P46098 whole entry): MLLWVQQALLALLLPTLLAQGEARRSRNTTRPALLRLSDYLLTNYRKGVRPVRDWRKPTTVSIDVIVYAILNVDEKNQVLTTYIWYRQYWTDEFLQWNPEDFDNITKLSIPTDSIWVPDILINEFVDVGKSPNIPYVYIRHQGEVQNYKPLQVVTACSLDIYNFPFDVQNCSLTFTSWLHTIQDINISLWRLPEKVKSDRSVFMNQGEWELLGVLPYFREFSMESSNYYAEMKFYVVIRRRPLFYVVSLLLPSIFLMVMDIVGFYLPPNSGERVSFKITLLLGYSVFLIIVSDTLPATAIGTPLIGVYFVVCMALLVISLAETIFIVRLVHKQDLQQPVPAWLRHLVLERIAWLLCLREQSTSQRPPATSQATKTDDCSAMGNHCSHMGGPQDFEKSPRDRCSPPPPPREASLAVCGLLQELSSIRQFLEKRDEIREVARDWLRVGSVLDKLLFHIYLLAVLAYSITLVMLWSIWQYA
# Homo sapiens [28] = organism: Homo sapiens; assay: Inhibition of human Sigma delta2 receptor at 10 uM by radioligand displacement assay; in short: as §4
# Rattus norvegicus [29] = organism: Rattus norvegicus; assay: Inhibition of rat sodium channel site 2 at 10 uM by radioligand displacement assay; in short: as §5
# Rattus norvegicus [30] = organism: Rattus norvegicus; assay: Inhibition of rat thyroid hormone receptor at 10 uM by radioligand displacement assay; in short: as §5
# [31] = molecular target: Sodium-dependent dopamine transporter (Homo sapiens) (UniProt Q01959); assay: Inhibition of human dopamine transporter at 10 uM by radioligand displacement assay; in short: as §5
# Chain of Sodium-dependent dopamine transporter (Homo sapiens) (Q01959 whole entry): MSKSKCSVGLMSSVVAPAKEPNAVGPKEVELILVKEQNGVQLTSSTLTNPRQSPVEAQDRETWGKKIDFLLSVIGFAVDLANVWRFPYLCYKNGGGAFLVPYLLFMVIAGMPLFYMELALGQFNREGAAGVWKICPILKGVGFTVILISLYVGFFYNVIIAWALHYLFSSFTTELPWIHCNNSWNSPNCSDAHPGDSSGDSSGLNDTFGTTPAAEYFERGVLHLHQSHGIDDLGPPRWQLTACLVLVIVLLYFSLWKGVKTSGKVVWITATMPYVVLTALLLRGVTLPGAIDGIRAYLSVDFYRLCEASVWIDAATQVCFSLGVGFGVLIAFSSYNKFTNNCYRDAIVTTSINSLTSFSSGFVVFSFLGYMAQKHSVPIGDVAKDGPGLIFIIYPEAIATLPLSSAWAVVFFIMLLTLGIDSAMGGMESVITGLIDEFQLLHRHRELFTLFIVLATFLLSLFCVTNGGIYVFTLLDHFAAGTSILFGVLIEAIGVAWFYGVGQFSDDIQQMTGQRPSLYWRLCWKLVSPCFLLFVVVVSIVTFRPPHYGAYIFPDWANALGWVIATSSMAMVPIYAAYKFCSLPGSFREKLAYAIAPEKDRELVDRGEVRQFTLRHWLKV
# [32] = Toxicity in ip dosed wild type mouse administered twice daily; type: organism-based; conditions: in vivo
# In short: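 Tolerability was tested in wild-type mice by i.p. injection twice daily. Each injection increased the dose one-fold, up to 75 mg/kg.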
# Mus musculus [33] = assay: Neuroprotective activity in SOD1 G93A mutant B6SJL mouse ALS model assessed as life extension at 20 mg/kg administered qd for 1 week (reference value: 125.7 +/- 4.9 days); type: functional
# [34] = Drug uptake in B6SJL mouse brain at 300 mg/kg after 4 hrs; type: ADME, organism-based; design: dose 300 mg/kg; conditions: read-out: Drug uptake
# In short: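 B6SJL mice given a 300 mg/kg intraperitoneal bolus. Blood and brain collected over 0–24 h, flash frozen in liquid nitrogen, stored at −80 °C. Analysed by mass spectrometry (ESI, MRM mode).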
structure (smiles),measurement,setting,value
O=c1cc(COc2cc(Cl)cc(Cl)c2)[nH][nH]1,t1/2,[1],93 min
same,t1/2,[2],36 min
same,concentration at 12 h,[3],248 µM
same,concentration at 24 h,[4],6.5 µM
same,AUC(0-t),[5],179 ng·h/mL
same,AUC(0-t),[6],42 ng·h/mL
same,Vd,[7],5.7 L/kg
same,Cmax,[8],39 ng/mL
same,Tmax,[9],15 min
same,inhibition at 10 µM,hERG,0.6%
same,IC50,Cytochrome P450 2C19,20 µM
same,inhibition,[10],-2%
same,inhibition,[11],6%
same,inhibition,[12],3%
same,inhibition,[13],1%
same,inhibition,[14],5%
same,inhibition,Rattus norvegicus [15],3%
same,inhibition,[16],-4%
same,inhibition,Homo sapiens [17],-3%
same,inhibition,[18],3%
same,inhibition,[19],5%
same,inhibition,Rattus norvegicus [20],12%
same,inhibition,[21],4%
same,inhibition,[22],-3%
same,inhibition,[23],3%
same,inhibition,Mus musculus [24],1%
same,inhibition,[25],-8%
same,inhibition,Rattus norvegicus [26],5%
same,inhibition,[27],7%
same,inhibition,Homo sapiens [28],5%
same,inhibition,Rattus norvegicus [29],4%
same,inhibition,Rattus norvegicus [30],10%
same,inhibition,[31],11%
same,MTD,[32],75 mg/kg
same,Survival,Mus musculus [33],142.5 days
same,concentration at 4 h,[34],194 µM

# From ChEMBL document CHEMBL2163259, “ADME-guided design and synthesis of aryloxanyl pyrazolone derivatives to block mutant superoxide dismutase 1 (SOD1) cytotoxicity and protein aggregation: potential application for the treatment of amyotrophic lateral sclerosis” (J Med Chem, 2012)
